Bioassay records from PubChem BioAssay.
In the library only some 4.2% were active in any assay of this set; here they are far more common.
HDAC3 inhib: HDAC3 deacetylase inhibitors, primary screen, biochemical, fluorescence, cell-free homogeneous | recombinant HDAC3, fluorogenic peptide/trypsin coupled | 320,000 tested, 0.15% active | Histone deacetylase 3 (Homo sapiens), O15379 | inhibition, % at 8.3 µM; in the data active = inhibition above about 26%, passing the limit was not always enough; inconclusive = no clear call, values can overlap the other calls
GAA850 FXN act: FXN promoter activators, primary screen, cell-based, luciferase luminescence, HEK293 lucGAA850 | activation, % at 6 µM | HEK293 lucGAA850 FXN promoter luciferase reporter, 24 h; percent of 10 µM SAHA response | 360,000 tested, 0.56% active | AID 540364, 2011;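 active = activation above the average of all compounds screened plus 3 SD, cutoff fixed separately per campaign, cut at about 7.5% in these data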;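 also: 0% = DMSO wells and 100% = 10 µM SAHA wells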
SENP1 FRET inh: human SENP1 catalytic domain inhibitors, primary screen, biochemical, FRET, uHTS; 360,000 tested, 0.21% active; recombinant SENP1 catalytic domain, CyPet-SUMO1-YPet FRET cleavage; Sentrin-specific protease 1 (Homo sapiens), Q9P0U3; inhibition, % at 10 µM;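 active = inhibition at least 30% at 10 µM, raw YFP signal under a set limit, fluorescence ratio 0.5 to 1.5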;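 also: 0% = enzyme with DMSO and 100% = no enzyme wells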
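Assay system: hSENP1 catalytic domain, recombinant. Amount: SENP1 enzyme, 20 pM final. Schedule: 50 min reaction, RT, dark. Technique: FRET, CFP and YFP emission. Control set: no-enzyme wells low, DMSO-plus-enzyme wells high control.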
AHR act: AHR activators, primary screen, cell-based, luminescence, luciferase reporter, human. AHR-responsive luciferase reporter cells. activation, % at 5 µM. 320,000 tested, 2.5% active. Aryl hydrocarbon receptor (Homo sapiens), P35869. AID 2796, 2010; in the data active = activation above about 47%;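 also: 0% = vehicle wells and 100% = reference agonist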
Target sequence (P35869 whole entry, looked up): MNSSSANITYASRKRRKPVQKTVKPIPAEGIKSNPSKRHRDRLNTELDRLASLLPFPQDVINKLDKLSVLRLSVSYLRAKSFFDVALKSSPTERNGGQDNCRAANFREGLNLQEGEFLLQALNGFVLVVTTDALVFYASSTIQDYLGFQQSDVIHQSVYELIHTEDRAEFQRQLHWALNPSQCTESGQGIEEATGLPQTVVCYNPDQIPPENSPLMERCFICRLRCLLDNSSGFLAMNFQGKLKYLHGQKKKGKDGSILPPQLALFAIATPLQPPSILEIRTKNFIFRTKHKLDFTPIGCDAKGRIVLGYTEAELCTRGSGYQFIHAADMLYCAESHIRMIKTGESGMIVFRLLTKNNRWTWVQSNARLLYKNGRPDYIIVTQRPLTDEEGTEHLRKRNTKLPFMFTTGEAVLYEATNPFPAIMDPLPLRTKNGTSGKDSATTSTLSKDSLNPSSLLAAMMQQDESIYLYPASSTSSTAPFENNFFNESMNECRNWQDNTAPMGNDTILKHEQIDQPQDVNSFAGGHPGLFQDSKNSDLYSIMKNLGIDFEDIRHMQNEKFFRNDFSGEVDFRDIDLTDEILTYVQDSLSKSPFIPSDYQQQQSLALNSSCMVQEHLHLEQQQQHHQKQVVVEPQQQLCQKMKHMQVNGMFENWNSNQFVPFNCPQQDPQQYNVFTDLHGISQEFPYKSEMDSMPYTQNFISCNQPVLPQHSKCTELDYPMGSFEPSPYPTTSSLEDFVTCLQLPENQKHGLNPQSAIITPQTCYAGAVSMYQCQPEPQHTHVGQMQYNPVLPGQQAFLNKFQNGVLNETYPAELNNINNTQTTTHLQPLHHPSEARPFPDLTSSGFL
CTSL1 counter: Fasciola hepatica cathepsin L1 inhibitors, primary screen, counter-screen for PFM18AAP inhibitor project, biochemical, QFRET, fluorogenic peptide substrate | recombinant F. hepatica cathepsin L1, Z-Leu-Arg-MCA fluorescence | inhibition, % at 5.96 µM | 300,000 tested, 0.49% active | AID 1906, 2009;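 active = inhibition above the mean of all tested compounds plus 3 SD, set per screening campaign, cut at about 17% in these data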;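 also: 0% = plate median of test compound wells and 100% = 1 µM Z-Phe-Ala-diazomethylketone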
M18AAP inhibitor: PfM18AAP inhibitors, malaria aminopeptidase, primary screen, biochemical, QFRET, recombinant enzyme; H-Glu-NHMec fluorogenic cleavage; inhibition, % at 7.35 µM; 290,000 tested, 1.2% active; AID 1822, 2009;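 active = inhibition above the campaign mean inhibition over all tested compounds plus 3 SD, cut at about 28% in these data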;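 also: 0% = plate median of test compound wells and 100% = 2 mM ZnCl2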
Starred values were filed as active, the others as inactive; ? = inconclusive; . = not tested or not shown.

SMILES	HDAC3 inhib	GAA850 FXN act	SENP1 FRET inh	AHR act	CTSL1 counter	M18AAP inhibitor
CN1C(=O)Cc2cc(S(=O)(=O)Nc3ccc(Cl)cc3)ccc21	-14	0	0	4	1	29*
O=C(O)c1ccc2c(c1)-c1cc(C(=O)O)ccc1S2(=O)=O	7	-1	1	1	1	-6
COc1ccc(CNc2ncnc3cc(OC)c(OC)cc23)cc1OC	5	1	1	4	-6	-3
Oc1ccc(/C=N/n2c3ccccc3c3ccccc32)cc1	4	-3	-3	55*	4	6
O=C(CCNC(=O)c1ccco1)Nc1ccc(OC(F)F)cc1	7	0	-1	1	-2	0
COC(=O)CSc1nc(C)cc(C(F)(F)F)c1C#N	-2	-1	4	-2	0	1
CSCCC(NC(=O)c1ccco1)C(=O)OCC(=O)N1c2ccccc2NC(=O)C1(C)C (stereo unspecified)	-1	2	0	0	.	.
Cc1ccc(C2(c3ccccc3)NC(=O)N(CC(=O)NC3(C#N)CCCC3)C2=O)cc1C (stereo unspecified)	16	-3	4	1	.	.
N#C/C(=C/c1ccc(-c2ccccc2)o1)c1nc(-c2cccs2)cs1	-2	6	-25	54*	2	0
Cc1ccc(-n2c(-c3cccc(C)c3)n[nH]c2=S)cc1	1	-1	-1	-1	2	-2
CCOC(=O)C1=C(CS(=O)(=O)c2ccc(F)c(C)c2)NC(=O)NC1c1ccc(O)c(O)c1 (stereo unspecified)	5	-1	2	-2	-1	75*
Cc1cc(OCC(=O)OCC(=O)N(C)C2CCS(=O)(=O)C2)ccc1Cl (stereo unspecified)	.	2	4	.	.	.
C/C(=N\Nc1cccc([N+](=O)[O-])c1)c1ccccc1O	7	2	2	5	8	10
O=C1c2ccccc2C(=O)C1c1ccnc2ccccc12	-1	2	-3	62*	1	-9
Cc1cc(-c2csc(Nc3ccccn3)n2)ccc1F	10	1	1	65*	0	-3
CN(CCO)c1nc(N)c2c(N)nc3c(c2c1C#N)CC(=O)N3C1CCCC1	2	.	.	6	-1	-12
Cc1[nH]c2ccccc2c1C(=O)CSc1ccc(F)cc1	1	-3	3	37	3	19
Cc1ccc(-n2c(Cc3cccn3C)nnc2SCC(=O)NCc2ccc3c(c2)OCO3)cc1	.	0	-1	2	4	30*
O=C(Nc1cccc2ccccc12)c1cccc([N+](=O)[O-])c1	12	0	1	34	1	25
COc1cc(C(C#N)N2N=C(c3ccccc3)CC2c2ccccc2)ccc1O (stereo unspecified)	-3	0	-28	38	2	5
O=C(OCc1cn([C@H]2CN(C(=O)C3CCCCC3)[C@@H](c3ccccc3)C[C@@H]2O)nn1)c1ccccc1	.	-1	2	.	.	.
O=C(CCc1ccc(O)cc1)NNC(=S)NCCc1ccccc1	1	0	1	-2	-2	8
N#Cc1ccc(C(=O)NNC(=O)c2ccncc2)cc1	-1	1	2	0	-3	-9
COc1cc(/C=N/NC(N)=S)cc(Br)c1OCc1ccccc1F	-1	-2	2	54*	5	-1
COc1ccc(CN(CC(O)COCc2ccccc2)S(=O)(=O)c2ccccc2Br)cc1OC (stereo unspecified)	.	-2	-1	.	.	.
SMILES	HDAC3 inhib	GAA850 FXN act	SENP1 FRET inh	AHR act	CTSL1 counter	M18AAP inhibitor
COc1ccccc1Cn1c(/C=C/c2ccccc2)nc2ccccc21	.	4	3	64*	8	-5
O=C(c1ccccc1)N1CCN(c2ccccc2)CC1	.	2	1	.	.	.
O=C(NCc1nc2ncc(Br)cc2[nH]1)c1ccccc1	2	1	-16	78*	-1	1
Oc1ccc(/C=N/N2CCOCC2)c(O)c1O	-7	-1	4	-1	-1	34*
Nc1ncnc2nc(SCC(=O)Nc3ccccc3F)[nH]c12	-9	2	-2	5	8	6
C/C(=N\Nc1ccc(Cl)cc1)c1ccncc1	4	0	0	68*	3	0
CC1=C(C(N)=O)C(c2ccccc2[N+](=O)[O-])n2ncnc2N1 (stereo unspecified)	-1	-1	-9	31	0	26
Cc1cc(=O)oc2c(C)c(OC(C)C(=O)NCc3ccccn3)ccc12 (stereo unspecified)	2	0	-1	8	2	3
O=C(CCCN1C(=O)/C(=C/c2ccc(F)cc2)SC1=S)NC1CCS(=O)(=O)C1 (stereo unspecified)	-2	-2	1	-4	5	7
Cc1[nH]c2ccccc2c1/C=N/Nc1nncn1N	4	2	0	41	-1	61*
CCOc1ccccc1N1CCN(Cc2cc3c(cc2[N+](=O)[O-])OCO3)CC1	-4	-1	-2	5	-1	6
O=C(Nc1ccc2c(c1)OCO2)C1CCCN(S(=O)(=O)c2cccs2)C1 (stereo unspecified)	-2	1	2	66*	0	-11
CCCOC(=O)C1=C(C)N(C)C(=O)NC1c1cc2c(cc1[N+](=O)[O-])OCO2 (stereo unspecified)	7	0	-16	60*	3	9
Cc1cc(C)cc(NC2=C(N)C(=O)c3ccccc3C2=O)c1	-4	2	-4	55*	-1	10
COc1ccc(C)cc1Nc1n[n+](-c2ccccc2)c(-c2cc([N+](=O)[O-])cc(OC)c2O)s1	-3	1	43*	10	0	10
O=C(N/N=C/c1cn(-c2ccccc2)nc1-c1cc2ccccc2o1)c1ccccc1Br	4	3	0	31	-2	-2
CCc1nc2c(OCc3cccc(Cl)c3)cccn2c1N(C)C(=O)C1CC1	.	1	-3	.	.	.
c1ccc2c(-c3csc(-c4ccncc4)n3)c[nH]c2c1	-4	6	13	58*	3	-9
COc1ccccc1C=NNC(=O)c1ccccc1OCCOc1ccccc1	1	-1	1	51*	.	.
CN(Cc1cn(Cc2cccc(C(F)(F)F)c2)nn1)C1CN(Cc2cn(Cc3cccc(C(F)(F)F)c3)nn2)S(=O)(=O)C1 (stereo unspecified)	.	.	-2	.	.	.
Cc1ccc(NC(=O)Nc2ncccc2C)cc1	1	6	1	57*	-2	4
c1ccc2c(c1)ccc1nnc(SCc3ccc4c(c3)OCO4)n12	11	3	2	65*	1	-3
Cc1[nH]n(-c2ccccc2)c(=O)c1N=Nc1ccc2c(c1)OCO2	0	-1	9	34	-1	2
COc1ccc(OC)c(-c2csc(NC(=O)C3=COCCO3)n2)c1	3	3	0	50*	-1	.
Oc1[nH]c2ccc(Br)cc2c1N=NC(=S)Nc1ccc(F)cc1	.	-2	2	75*	-3	-9
CC(=O)N1C[C@H]2CON(C)[C@H]2C[C@H]1c1ccccc1Br	.	0	0	.	.	.
